pEC50, pIC50: −log10 of the molar value.
How the values were obtained:
[1] = test system: Acinetobacter baumannii; experiment: Antibacterial activity against Acinetobacter baumannii ATCC 19606; format: functional; details: ATCC 19606 = CIP 70.34 = JCM 6841
Procedure, shortened: (§1)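 MIC, the minimum inhibitory concentration, measured against planktonic bacteria.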

[2] = Cytotoxicity against sheep RBC assessed hemolysis; format: cell-based, Ovis aries, Erythrocyte; details: sheep red blood cells, read-out: HD50 (the source's name)
Procedure, shortened: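 Red blood cell hemolysis assay using defibrinated sheep blood. HD50 is the concentration at which 50% hemolysis is observed.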

[3] = test system: Acinetobacter baumannii; experiment: Antibacterial activity against multi-drug resistant Acinetobacter baumannii ATCC BAA-1605; format: functional; procedure, shortened: as §1
[4] = test system: Staphylococcus aureus; experiment: Antibiofilm activity against Staphylococcus aureus ATCC 29213 assessed as biofilm dispersal; format: functional, organism-based
Procedure, shortened: (§2)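 Dispersal of pre-formed biofilms, tested in dose-response. The value reported is EC50.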

[5] = test system: Pseudomonas aeruginosa; experiment: Antibacterial activity against Pseudomonas aeruginosa PA14; format: functional
[6] = test system: Staphylococcus aureus; experiment: Antibacterial activity against Staphylococcus aureus ATCC 29213; format: functional; procedure, shortened: as §1
[7] = test system: Acinetobacter baumannii; experiment: Antibiofilm activity against Acinetobacter baumannii ATCC 19606; format: functional, organism-based; details: ATCC 19606 = CIP 70.34 = JCM 6841
Procedure, shortened: (§3)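 Crystal violet reporter assay of biofilm formation, run as a dose-response. IC50 is the concentration inhibiting 50% of biofilm formation. Highest concentration tested 200 µM.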

[8] = test system: Pseudomonas aeruginosa; experiment: Antibiofilm activity against Pseudomonas aeruginosa PA14; format: functional, organism-based; procedure, shortened: as §3
[9] = test system: Staphylococcus aureus; experiment: Antibiofilm activity against methicillin-resistant Staphylococcus aureus assessed as biofilm dispersal; format: functional, organism-based; procedure, shortened: as §2
[10] = test system: Acinetobacter baumannii; experiment: Antibiofilm activity against Acinetobacter baumannii ATCC 19606 assessed as biofilm dispersal; format: functional, organism-based; details: ATCC 19606 = CIP 70.34 = JCM 6841
Procedure, shortened: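 Dispersal of pre-formed A. baumannii biofilms, run as a dose-response. EC50 values are reported for dispersal.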

[11] = test system: Staphylococcus aureus; experiment: Antibacterial activity against methicillin-resistant Staphylococcus aureus; format: functional; procedure, shortened: as §1
[12] = test system: Staphylococcus aureus; experiment: Antibiofilm activity against methicillin-resistant Staphylococcus aureus; format: functional, organism-based
Procedure, shortened: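 Biofilm inhibition dose-response study. Biofilm formation is quantified with a crystal violet reporter assay. IC50 is the concentration that inhibits 50% of biofilm formation.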

Row | Compound | MIC [1] [mg/L] | HC50 [2] [µM] | MIC [3] [mg/L] | pEC50 [4] | MIC [5] [mg/L] | MIC [6] [mg/L] | pIC50 [7] | pIC50 [8] | pEC50 [9] | pEC50 [10] | MIC [11] [mg/L] | pIC50 [12]
1 | CC(C)[C@@H]1CC[C@@H](C)C[C@H]1OC(=O)N(CCCCCCc1cn(CCCCCc2c[nH]c(N)n2)nn1)CCc1ccccn1.Cl | 16 | 93.8 | 16 | < 3.70 | > 128 | 4 | 4.72 | < 3.70 | < 3.70 | 4.43 | 8 | –
2 | CC(C)[C@@H]1CC[C@@H](C)C[C@H]1OC(=O)NCCCCCCc1c[nH]c(N)n1.Cl | 16 | 229 | 16 | – | 64 | 8 | – | 4.74 | – | – | 8 | –
3 | CC(C)[C@@H]1CC[C@@H](C)C[C@H]1OC(=O)NCCCCCc1c[nH]c(N)n1.Cl | 32 | 464 | 32 | – | 32 | 32 | 4.72 | 4.74 | – | – | 32 | –
4 | CC(C)[C@@H]1CC[C@@H](C)C[C@H]1OC(=O)N(CCCCCCc1cn(CCCCCCc2c[nH]c(N)n2)nn1)CCc1ccccn1.Cl | 32 | 46 | > 128 | – | > 128 | 4 | 4.74 | < 3.70 | – | – | 4 | –
5 | CC(C)[C@@H]1CC[C@@H](C)C[C@H]1OC(=O)NCCn1cc(CCCCCc2c[nH]c(N)n2)nn1.Cl | 64 | 474 | 128 | – | > 128 | 16 | 4.02 | 4.23 | – | – | 64 | 4.52
6 | CC(C)[C@@H]1CC[C@@H](C)C[C@H]1OC(=O)NCCCn1cc(CCCCCc2c[nH]c(N)n2)nn1.Cl | 64 | 318 | 64 | – | 64 | 16 | – | 4.39 | – | – | 16 | 4.69
7 | CC(C)[C@@H]1CC[C@@H](C)C[C@H]1OC(=O)N(CCCCCCc1cn(CCCCCCCc2c[nH]c(N)n2)nn1)CCc1ccccn1.Cl | > 128 | 42.7 | > 128 | 4.49 | > 128 | 4 | 4.78 | < 3.70 | 4.42 | 4.69 | 4 | –
8 | CC(=O)NCCCCCCc1cn(CCCCCc2c[nH]c(N)n2)nn1.Cl | > 128 | > 800 | > 128 | – | > 128 | > 128 | < 3.70 | < 3.70 | – | – | > 128 | < 3.70
9 | CC(C)[C@@H]1CC[C@@H](C)C[C@H]1OC(=O)NCCCCCCCc1c[nH]c(N)n1.Cl | 8 | 474 | 8 | 4.41 | 64 | 8 | 4.78 | – | 4.27 | 4.17 | 8 | –
